Results taken from the EternaBench riboswitch data.

Assays:
MS2 coat protein [1] = experiment: apparent Kd, MS2 coat protein; higher = weaker binding; RNA-MaP array
Procedure, shortened: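 Binding of fluorescently labeled MS2 coat protein, at 1.5 nM to 3 μM and room temperature, was measured with or without input ligand on designed RNAs transcribed on an Illumina sequencing chip from sequenced DNA templates. Apparent Kd was defined as the median of per-cluster binding-curve fits. No design measured on fewer than 10 clusters was kept.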

MS2 coat protein [2] = experiment: apparent Kd, MS2 coat protein; higher = weaker binding; RNA-MaP array; FMN 200 µM where present; conditions: designed as: ON switch for flavin mononucleotide
Procedure, shortened: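 Green signal was scaled to red-channel RNA signal and control-cluster median Fmax, and the apparent Kd was taken as the median of filtered per-cluster binding-curve fits. The binding series used SNAP-549-labelled MS2 coat protein from 0.7 or 1.5 nM, doubling to 3 µM, on designs transcribed by stalled E. coli RNA polymerase on Illumina sequencing-chip clusters. Each series ran without and then with constant ligand in 100 mM Tris-HCl pH 7.5, 80 mM KCl, 4 mM MgCl2, BSA, DTT, yeast tRNA and Tween-20.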

[3] = designed as: ON switch for theophylline, no ligand
[4] = ligand present: theophylline, designed as: ON switch for theophylline
[5] = designed as: OFF switch for flavin mononucleotide, no ligand
[6] = ligand present: flavin mononucleotide, designed as: OFF switch for flavin mononucleotide
[7] = designed as: ON switch for flavin mononucleotide, no ligand
[8] = ligand present: flavin mononucleotide, designed as: ON switch for flavin mononucleotide
[9] = designed as: OFF switch for theophylline, no ligand
[10] = ligand present: theophylline, designed as: OFF switch for theophylline
[11] = ligand present: flavin mononucleotide

Sequence	apparent Kd (MS2 coat protein [1]; [5]) [nM]	apparent Kd (MS2 coat protein [1]; [6]) [nM]	other results
GAAGCUCGCGAUGAUACCAGCUCGACUGAUAACAUGAGGAUCACCCAUGUUGUGCGCCCUAGCCCUUGGCAGCAUGACAUAUUCG	–	–	apparent Kd (MS2 coat protein [1]; [3]): 110 nM; apparent Kd (MS2 coat protein [1]; [4]): 71.1 nM
UAAAUUCGAGGAUAUACGAGCCUCUUGAGCUGCCACGAAGCACAUGAGGAUCACCCAUGUAGAAGGCGACGGAU	12.2	19.9	–
ACAUGCUCUGAGGAUAUCAAUAAUCCCUAUUACUGAGAAGGCAGCACAUGAGGAUCACCCAUGUGAGGUGAGUC	34.5	58.8	–
UGGUAUGAAGGAUAUGACUAAGUUCACAUGAGGAUCACCCAUGUAACGUCCUCGACAUGUUCAGAAGGUCAGGCGA	11.7	11.4	–
CCGGUCCACUAGGAUAUGCGGAGUGUAUAUCACGCAGAAGGAGUCACAUGAGGAUCACCCAUGUGCGUGGGUUG	9.4	9.16	–
GACUACCAGGAAGGAUAUGCCUAUAACUGAAAGACAUGAGGAUCACCCAUGUAUUGGGCGAACCUGCAGAAGGUCCGACUAGAC	40.6	41.2	–
CGACGUCACGUGAGGAUAUGAUUGCUGCAAAUCAGUCAGAAGGCACAUGAGGAUCACCCAUGUCACCAAUACGA	7.15	10.3	–
GCACGACAUGAGGAUCACCCAUGUGAGGAUAUACUACAUCAGGAACACGCUAUGCACGGUAGAAGGCACGGGAG	16.4	15.6	–
AACAUGGAUCAAGGAUAUGCAAAGCGCUCGAUAAACAUGAGGAUCACCCAUGUGGCAGUCACAACGCAGAAGGUGACUAUAAUA	–	–	apparent Kd (MS2 coat protein [1]; [7]): 29.9 nM; apparent Kd (MS2 coat protein [1]; [8]): 19.3 nM
CGAACGGGCCACACUACAUGAGGAUCACCCAUGUUCGAAGAUAGAAGGUGUAGCUGGCCUCGUUACAAGGAUAUAUCUUAUACC	29.2	27.4	–
GGGUGACAUGAGGAUCACCCAUGUCAGGAUAUGGACUCGAAAUUAGGUAUGAAUCACGCCAGAAGGGACCGGGC	55	44	–
GAUGGAAUAAGAGAUACCAGACACAAUUUAGCAUGUAUAUACAUGAGGAUCACCCAUGUAGUCCCUUGGCAGCUCUGGUUAGUGU	–	–	apparent Kd (MS2 coat protein [1]; [9]): 26.5 nM; apparent Kd (MS2 coat protein [1]; [10]): 26.7 nM
AUUCCAAUAGGAUAUACAUGAGGAUCACCCAUGUGAUGAGCCCGUAAGACAGACGUCAGUAGAAGGAUUAGGAA	24.5	31.7	–
GUACGGUGAGGAUAUCGUUAAGAUGUGGACAGGCCUACAUACGAGAAGGCACAUGAGGAUCACCCAUGUUCAUA	21.5	18.8	–
UCCCGACAUGAGGAUCACCCAUGUCCAUUGUCGGUCGAGAGUAAGGAUAUAGAUAAUCAGGAGAACUAGAAGGUACUGUUAGCG	530	164	–
GCAUACAGCAAGAAGGUGGCAUCGACUAUGGCCCAAGGAUAUUGCGGUACUACAUGAGGAUCACCCAUGUGUUCAUGAUUAUAG	–	–	apparent Kd (MS2 coat protein [1]; [7]): 35.5 nM; apparent Kd (MS2 coat protein [1]; [8]): 30.2 nM
AAAAGACAUGAGGAUCACCCAUGUAGAGAUACCAGAUGCAUGGACAUCCCUUGGCAGCUCGUCACUUUCUAUAUUUUCCAGACGC	–	–	apparent Kd (MS2 coat protein [1]; [3]): 46.9 nM; apparent Kd (MS2 coat protein [1]; [4]): 21.9 nM
UUGAGACAACACCCAACAUGAGGAUCACCCAUGUCACCGAGAGAGGAUAUGCACGAGUAGGUCCAGCAGAAGGCUCUAUGUCAA	–	–	apparent Kd (MS2 coat protein [1]; [7]): 115 nM; apparent Kd (MS2 coat protein [1]; [8]): 15.9 nM
ACAAGGCUUACAGGAUAUGUGCGUCAUACAAAACAUGAGGAUCACCCAUGUGCCCCAGCGUCUUCACAGAAGGGUACAAGCGUU	–	–	apparent Kd (MS2 coat protein [1]; [7]): 26.6 nM; apparent Kd (MS2 coat protein [1]; [8]): 12.4 nM
AAGCUGGAGAAUACAUGAGGAUCACCCAUGUGGCUUCAUGCCUAGGAUAUUAGUGUGCAGAACUGUAAGAAGGAGGAUCUUUAA	10.3	8.56	–
UGUUGCAGCCACAUGAGGAUCACCCAUGUGCUCAGGAUCGUUGAGGAUAUCGAGGUAGGGUCAGCCGAGAAGGCAAGGGUCGCG	–	–	apparent Kd (MS2 coat protein [1]; [7]): 10.5 nM; apparent Kd (MS2 coat protein [1]; [8]): 8.64 nM
CGGGCGAAGCCUUUCACAUGAGGAUCACCCAUGUCUAAUACGAAGGAUAUCCUCGCCGGAGCUAAGGAGAAGGUCGACAUAGUU	18.9	19.2	–
GACGAAUCGGCAGGAUAUCUAGAUGAGCCAGAAUGUAAUUGAGUUGACAUGAGGAUCACCCAUGUAGAGAAGGGCCCAUCCAUU	12.1	20.7	–
UAGAAGAACAUGCGGGCUCCGGACGGUGAUACCAGAUCGAAAAGGAUCCCUUGGCAGCACUGCACAUGAGGAUCACCCAUGUGCA	–	–	apparent Kd (MS2 coat protein [1]; [9]): 9.2 nM; apparent Kd (MS2 coat protein [1]; [10]): 15.8 nM
GCGCUUAUACAGAAGGCCAUAUACAUGAGGAUCACCCAUGUUAUUUGGUGGAGGAUAUGUUUUUUAUUACAGGUAGUUGAGCGC	–	–	apparent Kd (MS2 coat protein [2]; no ligand): 7.42 nM; apparent Kd (MS2 coat protein [2]; [11]): 5.91 nM
GUGUGAUUAAGAGGAUAUAUACAACAUGAGGAUCACCCAUGUACCCGUGUAGUAGAAGGUUUGUUUUUAUAUAAUAUUAUAAUU	–	–	apparent Kd (MS2 coat protein [2]; no ligand): 29.9 nM; apparent Kd (MS2 coat protein [2]; [11]): 24.8 nM
